# Reference: ChEMBL document CHEMBL4513216, “Probing the Open Global Health Chemical Diversity Library for Multistage-Active Starting Points for Next-Generation Antimalarials” (ACS Infect Dis, 2020)
# Assay: Toxicity liver stage against HepG2, at 10uM
# Format: cell-based
# Parameters: test concentration 10 uM, cell line HepG2-A16-CD81EGFP
# Details: human, HepG2-A16-CD81EGFP cells; read-out: INHIBITION
# How it was run: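 Uninfected HepG2-A16-CD81EGFP cells, 3 × 10^3 per well, 1536-well, plated on prespotted compound at 10 μM final, parasite-free screening media added to match infected plates; puromycin 10 μM positive, DMSO 0.5% negative; run in parallel with 48 h PbLuc assay at 37 °C, 5% CO2; viability by CellTiter-Glo luminescence, normalized to controls.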
row,SMILES,cytotoxicity at 10 µM [%]
1,Cc1cc(C)nc(NCCSc2cnn[nH]2)n1,3.22
2,Cn1cc(CN2CCCC3(CCCCN3S(C)(=O)=O)C2)cn1 (stereo not given),-76.3
3,COc1cccc(OC2CN(C(=O)C3CCCN(C(=O)N(C)C)C3)C2)c1 (stereo not given),0.754
4,Cc1noc(C)c1C(=O)N1CCSc2ccc(Cl)cc21,-108
5,O=C(CNCC1(O)CCCN(Cc2cccc(F)c2F)C1=O)NC1CC1 (stereo not given),-4.02
6,Cc1cnn(CC(C)NCc2ccc(OCc3cccnc3)cc2)c1 (stereo not given),-1.07
7,CC(=O)c1cn(CCC(=O)NCCCC(=O)O)c2ccccc12,-1.63
8,Cc1cc(C)n(-c2cncc(NCCNC(=O)C(C)(C)C)n2)n1,1.36
9,O=C(c1ccc[nH]1)N1CCc2c(COCc3ccncc3)cncc2C1,14.7
10,CCc1csc(NC(=O)NCc2ccccn2)n1,-4.61
11,NC1(c2nc(C(F)(F)F)cc(=O)[nH]2)CCCC1,19.1
12,C1CCN(CCO[C@@H]2CC[C@H]3[C@H]2OCCN3CC2CCOCC2)C1,2.98
13,O=S(=O)(NCCNc1ccc(-n2cccn2)nn1)c1ccccc1,-8.55
14,CN1CCc2c(C#N)c(NCCc3ccccc3)n3cnnc3c2C1,12.4
15,c1ccc(CO[C@@H]2C[C@H]3CN(c4ncccn4)CCN3C2)nc1,-7.49
16,CCS(=O)(=O)CC(=O)NC(c1ccc(F)cc1)C1CCCC1 (stereo not given),4.57
17,Cc1cc(C)c(CNC(=O)N2CCCN(C(=O)C(C)C)CC2)c(C)c1,12.3
18,CC(=O)NCC(=O)N1CCc2c(CNc3ncccn3)cncc2C1,1.59
19,O=C(CCOc1ccccc1F)NC1CCCN(c2ccccn2)C1 (stereo not given),-5.67
20,CC(=O)N1CCN(C(=O)c2cc(C(C)C)no2)[C@H]2CS(=O)(=O)C[C@H]21,-7.8
21,O=C1CCCC2=Nc3nonc3NC(c3ccccc3Cl)C12 (stereo not given),18.5
22,COCCCNC(=O)CN1CCCC1c1c(C)nn(C)c1Cl (stereo not given),6.69

row,SMILES,cytotoxicity at 10 µM [%]
1,Cc1ccc(CN2C[C@@H]3COC[C@H](C(=O)N4CCCCO4)[C@@H]3C2)o1,3.37
2,CCc1ncc2c(n1)CN(Cc1nc(C)c(C)o1)CC2,2.92
3,CCc1nc(C)c(C(=O)NCCNc2ncnc3sccc23)s1,41.1
4,O=C(c1ccncc1)N1CCC(c2nc(O)cc(-c3cccnc3)n2)C1 (stereo not given),-0.0788
5,Cc1nc(CO[C@@H]2CN(Cc3cnn(C)c3)[C@@H]3COC[C@@H]32)cs1,-7.06
6,Cc1nc(C2CCCN2C(=O)c2cnns2)no1 (stereo not given),-3.71
7,O=c1c2cnc(N3CCCCC3)nc2ccn1Cc1ccco1,-9.69
8,O=C(c1ccccn1)N1C[C@H]2CC[C@@H](C1)N(C(=O)Cc1cccs1)C2,-1.13
9,Cc1cc(C)n(CC(=O)N2CCC(NS(C)(=O)=O)CC2)n1,3.18
10,CCn1cc(C(=O)N2CCCC(c3[nH]ncc3S(C)(=O)=O)C2)cn1 (stereo not given),8.42
11,CC(=O)N1CC[C@@H]2O[C@H](C(=O)Nc3nc(C)cs3)C[C@@H]21,4.62
12,Cc1cc2c(c(-c3cnccn3)c1)OC(CN)C2 (stereo not given),-5.13
13,Cc1ccc(C(CNCc2ccncc2)N2CCOCC2)s1 (stereo not given),-14.6
14,CCCc1nc(CNC(=O)Cc2cc(C)no2)cs1,-11.5
15,COCCC(=O)NCCCOC1CCCc2ccccc21 (stereo not given),-6.87
16,O=C(NCc1ccco1)[C@@H]1CCO[C@@H]2CCN(c3ccncn3)C[C@H]21,0.118
17,O=C(c1cccnc1)N1CCC2(CC1)CNc1c(F)cccc12,-1.02
18,CC(C)CN1CCc2[nH]cnc2C12CCN(C(=O)c1cncn1C)CC2,-8.1
19,COc1cccc(CN2CCC3(CCN(C(=O)[C@H]4CCCO4)CC3)C2)c1,6.57
20,CCCc1noc(C(C)N2CCN(CCn3ccccc3=O)CC2)n1 (stereo not given),5.6
21,CCNc1ncc(C(=O)N(C)CCc2nc3cc(Cl)ccc3[nH]2)cn1,-45.8
22,CS(=O)(=O)CCSCc1cccc2cccnc12,-6.64

row,SMILES,cytotoxicity at 10 µM [%]
1,O=C1[C@@H]2CC[C@@H](CN(S(=O)(=O)c3ccccc3)C2)N1Cc1cscn1,-6.23
2,CNC(=O)[C@@H]1C[C@H]2CN(Cc3ccco3)C[C@H]2N1C,7.76
3,Cn1ccnc1CN1CCC(CCC(=O)Nc2ccccc2Cl)CC1,-3.73
4,N#Cc1cc2n(n1)CCN(C(=O)CCc1c[nH]c3ccccc13)C2,-9.64
5,CN(c1ncnc2ccccc12)C1CCCN(c2cccnn2)C1 (stereo not given),19.5
6,O=C(c1ccco1)N1CC[C@@H]2O[C@H](COCC3CCOCC3)CC[C@@H]21,6.8
7,CC(C)C(=O)NCCc1nc(-c2ccncc2)n[nH]1,7.78
8,Cn1c2c(ccc1=O)CC(NS(C)(=O)=O)CC2 (stereo not given),3.99
9,CC(C)c1ccc(CS(=O)(=O)Cc2nc(N)nc(N(C)C)n2)cc1,7.34
10,Cc1ccoc1C(=O)NC1CCN(Cc2ccccc2F)CC1,-14.1
11,CNC(=O)c1sccc1N(C)S(=O)(=O)c1ccc(Cl)cc1,14.7
12,CC1CCCCN1C1CN(C(=O)c2sccc2S(N)(=O)=O)C1 (stereo not given),-1.45
13,CCN1CCN(S(=O)(=O)c2cc(Cl)c(Cl)cc2C)CC1,2.28
14,CC(C)C(=O)NCC(=O)N1CCC2(CC1)c1ccccc1[C@@H](N)[C@@H]2O,0.174
15,COc1cccc2cc(CNC(=O)N3CCC(C(N)=O)CC3)oc12,-6.13
16,CCc1nnc(CN2CC(n3cccn3)C2)o1,-146
17,CCc1cc(C(=O)N2CCCC(Cc3ccc(NC)nn3)C2)on1 (stereo not given),-14.1
18,O=C(CCCNCc1ccccc1)N1CCCn2cncc2C1,-3.32
19,Cn1cc(N2CCC3(CCN(C(=O)c4cccn4C)C3)C2=O)cn1 (stereo not given),2.93
20,CC(C)NC(=O)C1CCC2(CCNCC2)C1 (stereo not given),7.18
21,CN(C)C(=O)CC1CC2(CCN(Cc3cccs3)CC2)c2ccccc21 (stereo not given),-3.87
22,O=C(CCc1cccs1)N1CCCCC1Cn1cccn1 (stereo not given),1.54

row,SMILES,cytotoxicity at 10 µM [%]
1,CCc1[nH]ncc1C(=O)N1CCCN(Cc2nccn2C(C)C)CC1,-8.92
2,CCC(O)Cn1nc(-c2ccc(C(=O)O)cc2)cc1-c1ccc(F)cc1 (stereo not given),1.24
3,CN(CCNC(=O)N1CCCC1)C(=O)OC(C)(C)C,3.97
4,Cc1cc2ccccc2n1CCC(=O)N1CCN(C)CC1C(N)=O (stereo not given),-1.04
5,O=C(Nc1ccccc1-c1ccccc1)N1C[C@@H]2CNC[C@]2(C(=O)O)C1,-40.5
6,c1cn(Cc2nnc(C3CCN(c4nccs4)CC3)n2C2CC2)cn1,-7.6
7,Cc1cc(CN2CCN(CC(O)C(C)(C)C)CC2)no1 (stereo not given),-14.8
8,O=C(CCCNC(=O)C1CC1)Nc1cnn(-c2ccccc2Cl)c1,-12.3
9,CCCc1nnc(N2C[C@@H](C)[C@@](C)(O)C2)s1,1.22
10,COc1ccc(NC(=O)CCC2CCCN(Cc3ncon3)C2)c(C)c1 (stereo not given),0.523
11,O=C(c1c(F)cccc1F)N1CCOCC1,5.33
12,CN(C)c1nccc(CNS(=O)(=O)c2ccc(F)c(Cl)c2)n1,-140
13,CCOC(=O)N1[C@@H](c2ccco2)[C@@H](CO)C[C@]12CCCCNC2=O,0.644
14,O=C(CCc1ccc(Br)cc1)NCc1nnc[nH]1,0.163
15,COc1ccc(NC(C)=O)cc1OCc1cccnc1,-23.5
16,Cc1sc(NC(=O)CN(C)CCOc2cccc(F)c2)c(C)c1C,4.21
17,COCCCNC(=O)Cc1cc(-c2ccccc2)on1,-7.39
18,Cc1ccc(C(=O)N(C)CCOc2ccccc2F)c(=O)[nH]1,-136
19,CN(Cc1ccsc1)C(=O)CN1CCCC1Cn1cccn1 (stereo not given),-3.78
20,Cc1c(C2CCCN(C(=O)C3CC3)C2)n2c(nc1=O)CCC2 (stereo not given),-1.85
21,O=C(C1SCCc2ccccc21)N1CCC(O)CC1 (stereo not given),0.0013
22,CN(C)C(=O)CN(C)C(=O)c1csc(Br)c1,12.3

row,SMILES,cytotoxicity at 10 µM [%]
1,CN1CCOC(CNC(=O)CCCOc2cccc(F)c2)C1 (stereo not given),-5.1
2,Cc1nc(CN2CCCC(N(C)Cc3nc(C)c(C)o3)C2)no1 (stereo not given),-6.6
3,COc1ccc(-c2cnc(CN3CCCC3CO)o2)cc1 (stereo not given),9.38
4,O=C(NCC(O)(c1ccco1)C1CC1)c1c(F)cccc1Cl (stereo not given),-2.69
5,CCN(C(C)c1cccc(O)c1)S(=O)(=O)c1cccnc1 (stereo not given),10.8
6,CNc1nccnc1C1CN(Cc2ccc(OCC(=O)O)cc2)CCO1 (stereo not given),-5.73
7,CCOC(=O)COc1ccc(C(C)=O)c(O)c1,-19.3
8,Cc1ccc(N2CCC3(CCN(C(=O)c4ccnnc4)CC3)CC2)nn1,3.94
9,CCSc1ncc(CN2CCN(c3ncc(C)c(N)n3)CC2)cn1,-4.65
10,COCc1cc(CNC(=O)c2cccc3c2OCC3)n[nH]1,8.97
11,Cc1nnc(N2CCOC(C)C2)c(C#N)c1C (stereo not given),-11.7
12,CC(C)n1ccnc1CN1CCCN(C(=O)CC2C=CCC2)CC1 (stereo not given),3.08
13,Cc1ccc(CNCc2cccc3cccnc23)c(OC2CCOC2)c1 (stereo not given),1.42
14,Cc1cc(-c2ccnn2C)nc(C2CCCN(S(C)(=O)=O)C2)n1 (stereo not given),3.33
15,CCC1CN(C(=O)COc2ccc(NC(C)=O)cc2)CCO1 (stereo not given),-9.4
16,CC(C)COC(=O)N1CCN(C(=O)c2ccc3nccn3c2)CC1,12.6
17,CCCOC1CCCN(c2ccnc(C(=O)NCc3ccco3)c2)C1 (stereo not given),5.58
18,Cc1ccc(-c2nnc(NC(=O)c3ccn(C)c(=O)c3)[nH]2)s1,-1.15
19,OCc1csc(N2C[C@@H](CN3CCCCCC3)[C@@H](CO)C2)n1,2.65
20,CS(=O)(=O)NC[C@H]1OC[C@@H]2CCN(C(=O)c3cccnc3)C[C@@H]21,5.31
21,CC(C)=CCN1CCN(Cc2cccc(C)n2)CC1CCO (stereo not given),1.99
22,COCCc1noc(CN2CCCC2c2noc(C)n2)n1 (stereo not given),4.73
